Laboratory results reported in ChEMBL document CHEMBL5653631, “A Potent and Selective ULK1 Inhibitor Suppresses Autophagy and Sensitizes Cancer Cells to Nutrient Stress” (iScience, 2018).

Key:
[1] = target: Serine/threonine-protein kinase pim-2 (Homo sapiens) (UniProt Q9P1W9); assay: Inhibition of human recombinant PIM2 at 500 nM related to control ULK1
[2] = target: T1, TGF-beta receptor type-1 (Homo sapiens) (UniProt P36897); assay: Inhibition of human recombinant TGFbR1 at 500 nM in presence of ATP by radiometric assay relative to control
T1 sequence (whole entry): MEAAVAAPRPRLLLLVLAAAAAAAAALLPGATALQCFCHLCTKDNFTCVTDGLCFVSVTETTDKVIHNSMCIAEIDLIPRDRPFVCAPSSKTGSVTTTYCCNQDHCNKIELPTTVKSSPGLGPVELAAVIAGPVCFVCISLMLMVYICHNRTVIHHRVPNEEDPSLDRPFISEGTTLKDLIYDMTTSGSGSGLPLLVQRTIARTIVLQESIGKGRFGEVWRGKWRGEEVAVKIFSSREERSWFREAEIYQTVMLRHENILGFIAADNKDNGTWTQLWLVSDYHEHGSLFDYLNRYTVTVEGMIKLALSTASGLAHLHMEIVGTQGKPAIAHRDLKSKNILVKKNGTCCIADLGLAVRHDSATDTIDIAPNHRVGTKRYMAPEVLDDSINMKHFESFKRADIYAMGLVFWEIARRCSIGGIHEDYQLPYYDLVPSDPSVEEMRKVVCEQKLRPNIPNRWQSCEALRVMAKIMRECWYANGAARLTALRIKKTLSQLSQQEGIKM

[3] = target: Protein kinase C eta type (Homo sapiens) (UniProt P24723); assay: Inhibition of human recombinant PKCH at 500 nM related to control ULK1
[4] = target: G protein-coupled receptor kinase 6 (Homo sapiens) (UniProt P43250); assay: Inhibition of human recombinant GPRK6 at 15 nM in presence of ATP by radiometric assay relative to control
[5] = target: T2, Serine/threonine-protein kinase DCLK3 (Homo sapiens) (UniProt Q9C098); assay: Inhibition of human recombinant DCAMKL3 at 15 nM in presence of ATP by radiometric assay relative to control
T2 sequence (whole entry): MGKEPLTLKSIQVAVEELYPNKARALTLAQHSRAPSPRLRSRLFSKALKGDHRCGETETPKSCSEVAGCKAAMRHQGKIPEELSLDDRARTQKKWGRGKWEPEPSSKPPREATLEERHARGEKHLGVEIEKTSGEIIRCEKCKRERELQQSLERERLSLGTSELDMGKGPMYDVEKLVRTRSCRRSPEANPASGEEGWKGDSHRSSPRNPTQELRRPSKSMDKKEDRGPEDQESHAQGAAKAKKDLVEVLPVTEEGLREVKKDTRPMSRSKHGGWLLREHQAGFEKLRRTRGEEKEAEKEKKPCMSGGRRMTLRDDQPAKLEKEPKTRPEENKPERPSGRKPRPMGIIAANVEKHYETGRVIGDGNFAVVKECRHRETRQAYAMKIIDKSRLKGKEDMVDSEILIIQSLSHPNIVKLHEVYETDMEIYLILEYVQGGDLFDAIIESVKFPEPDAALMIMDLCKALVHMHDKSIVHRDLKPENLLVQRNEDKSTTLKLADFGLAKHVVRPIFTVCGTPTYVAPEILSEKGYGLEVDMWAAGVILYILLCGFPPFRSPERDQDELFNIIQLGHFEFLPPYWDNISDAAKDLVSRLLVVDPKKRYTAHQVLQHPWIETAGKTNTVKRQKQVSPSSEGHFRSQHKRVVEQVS

[6] = target: Ribosomal protein S6 kinase alpha-1 (Homo sapiens) (UniProt Q15418); assay: Inhibition of human recombinant RSK1 at 15 nM related to control ULK1
[7] = target: Vascular endothelial growth factor receptor 1 (Homo sapiens) (UniProt P17948); assay: Inhibition of human recombinant FLT1 at 15 nM in presence of ATP by radiometric assay relative to control
[8] = target: Activated CDC42 kinase 1 (Homo sapiens) (UniProt Q07912); assay: Inhibition of human recombinant ACK at 40 nM related to control ULK1
How it was run: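 Radiometric activity assays in a panel of 327 human recombinant kinases, each run in duplicate at one inhibitor concentration. Activity remaining is expressed as percent of vehicle control, and percent inhibition is calculated as 100% minus percent activity remaining.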

[9] = target: Ephrin type-A receptor 2 (Homo sapiens) (UniProt P29317); assay: Inhibition of human recombinant EphA2 at 40 nM in presence of ATP by radiometric assay relative to control
[10] = target: Leucine-rich repeat serine/threonine-protein kinase 2 (Homo sapiens) (UniProt Q5S007); assay: Inhibition of human recombinant LRRK2 at 40 nM related to control ULK1
[11] = target: T3, Receptor-interacting serine/threonine-protein kinase 1 (Homo sapiens) (UniProt Q13546); assay: Inhibition of human recombinant RIPK1 at 40 nM related to control ULK1
T3 sequence (whole entry): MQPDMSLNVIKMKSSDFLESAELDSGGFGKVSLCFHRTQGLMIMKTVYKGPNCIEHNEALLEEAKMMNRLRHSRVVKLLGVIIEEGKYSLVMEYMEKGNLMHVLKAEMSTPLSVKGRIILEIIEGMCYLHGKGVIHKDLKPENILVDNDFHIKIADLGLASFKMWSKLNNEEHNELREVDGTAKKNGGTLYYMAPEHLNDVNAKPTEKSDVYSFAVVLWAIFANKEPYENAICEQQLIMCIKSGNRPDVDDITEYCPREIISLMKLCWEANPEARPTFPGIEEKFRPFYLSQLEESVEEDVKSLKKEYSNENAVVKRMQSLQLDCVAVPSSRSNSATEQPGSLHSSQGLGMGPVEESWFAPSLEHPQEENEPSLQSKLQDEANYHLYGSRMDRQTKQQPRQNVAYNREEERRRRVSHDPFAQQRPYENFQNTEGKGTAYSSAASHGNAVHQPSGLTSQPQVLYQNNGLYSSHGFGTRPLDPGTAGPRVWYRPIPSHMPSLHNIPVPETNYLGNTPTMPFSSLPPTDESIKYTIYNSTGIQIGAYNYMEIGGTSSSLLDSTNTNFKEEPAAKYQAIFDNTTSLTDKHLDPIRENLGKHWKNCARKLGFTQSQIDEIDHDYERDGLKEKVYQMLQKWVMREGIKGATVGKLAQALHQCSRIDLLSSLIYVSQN

Sequence of Ephrin type-A receptor 2 (Homo sapiens) (P29317 whole entry): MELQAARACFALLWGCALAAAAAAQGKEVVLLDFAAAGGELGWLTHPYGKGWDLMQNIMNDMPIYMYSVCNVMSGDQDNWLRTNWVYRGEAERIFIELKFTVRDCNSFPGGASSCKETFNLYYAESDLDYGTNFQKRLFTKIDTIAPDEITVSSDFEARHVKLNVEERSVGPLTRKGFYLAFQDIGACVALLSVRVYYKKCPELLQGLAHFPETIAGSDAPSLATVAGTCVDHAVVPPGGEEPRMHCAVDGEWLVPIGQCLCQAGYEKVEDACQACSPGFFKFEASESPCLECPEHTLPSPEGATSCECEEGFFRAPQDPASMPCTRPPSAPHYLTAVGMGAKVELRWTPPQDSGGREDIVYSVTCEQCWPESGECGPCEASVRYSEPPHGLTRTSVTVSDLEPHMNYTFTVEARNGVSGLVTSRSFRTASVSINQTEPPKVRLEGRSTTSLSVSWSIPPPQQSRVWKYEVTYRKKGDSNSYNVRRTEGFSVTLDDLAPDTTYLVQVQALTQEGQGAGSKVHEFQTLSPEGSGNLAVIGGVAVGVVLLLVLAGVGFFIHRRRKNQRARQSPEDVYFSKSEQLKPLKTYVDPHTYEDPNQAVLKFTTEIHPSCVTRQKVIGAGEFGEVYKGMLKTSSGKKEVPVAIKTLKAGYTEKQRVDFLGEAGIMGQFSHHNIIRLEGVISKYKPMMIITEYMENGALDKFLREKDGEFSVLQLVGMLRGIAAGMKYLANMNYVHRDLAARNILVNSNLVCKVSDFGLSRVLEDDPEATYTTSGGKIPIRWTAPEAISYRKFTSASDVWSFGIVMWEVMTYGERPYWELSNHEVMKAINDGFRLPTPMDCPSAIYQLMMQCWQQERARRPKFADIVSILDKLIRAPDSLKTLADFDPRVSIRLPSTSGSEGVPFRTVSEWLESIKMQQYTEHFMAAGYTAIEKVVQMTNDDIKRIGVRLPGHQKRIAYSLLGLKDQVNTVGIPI
Sequence of Leucine-rich repeat serine/threonine-protein kinase 2 (Homo sapiens) (Q5S007 whole entry): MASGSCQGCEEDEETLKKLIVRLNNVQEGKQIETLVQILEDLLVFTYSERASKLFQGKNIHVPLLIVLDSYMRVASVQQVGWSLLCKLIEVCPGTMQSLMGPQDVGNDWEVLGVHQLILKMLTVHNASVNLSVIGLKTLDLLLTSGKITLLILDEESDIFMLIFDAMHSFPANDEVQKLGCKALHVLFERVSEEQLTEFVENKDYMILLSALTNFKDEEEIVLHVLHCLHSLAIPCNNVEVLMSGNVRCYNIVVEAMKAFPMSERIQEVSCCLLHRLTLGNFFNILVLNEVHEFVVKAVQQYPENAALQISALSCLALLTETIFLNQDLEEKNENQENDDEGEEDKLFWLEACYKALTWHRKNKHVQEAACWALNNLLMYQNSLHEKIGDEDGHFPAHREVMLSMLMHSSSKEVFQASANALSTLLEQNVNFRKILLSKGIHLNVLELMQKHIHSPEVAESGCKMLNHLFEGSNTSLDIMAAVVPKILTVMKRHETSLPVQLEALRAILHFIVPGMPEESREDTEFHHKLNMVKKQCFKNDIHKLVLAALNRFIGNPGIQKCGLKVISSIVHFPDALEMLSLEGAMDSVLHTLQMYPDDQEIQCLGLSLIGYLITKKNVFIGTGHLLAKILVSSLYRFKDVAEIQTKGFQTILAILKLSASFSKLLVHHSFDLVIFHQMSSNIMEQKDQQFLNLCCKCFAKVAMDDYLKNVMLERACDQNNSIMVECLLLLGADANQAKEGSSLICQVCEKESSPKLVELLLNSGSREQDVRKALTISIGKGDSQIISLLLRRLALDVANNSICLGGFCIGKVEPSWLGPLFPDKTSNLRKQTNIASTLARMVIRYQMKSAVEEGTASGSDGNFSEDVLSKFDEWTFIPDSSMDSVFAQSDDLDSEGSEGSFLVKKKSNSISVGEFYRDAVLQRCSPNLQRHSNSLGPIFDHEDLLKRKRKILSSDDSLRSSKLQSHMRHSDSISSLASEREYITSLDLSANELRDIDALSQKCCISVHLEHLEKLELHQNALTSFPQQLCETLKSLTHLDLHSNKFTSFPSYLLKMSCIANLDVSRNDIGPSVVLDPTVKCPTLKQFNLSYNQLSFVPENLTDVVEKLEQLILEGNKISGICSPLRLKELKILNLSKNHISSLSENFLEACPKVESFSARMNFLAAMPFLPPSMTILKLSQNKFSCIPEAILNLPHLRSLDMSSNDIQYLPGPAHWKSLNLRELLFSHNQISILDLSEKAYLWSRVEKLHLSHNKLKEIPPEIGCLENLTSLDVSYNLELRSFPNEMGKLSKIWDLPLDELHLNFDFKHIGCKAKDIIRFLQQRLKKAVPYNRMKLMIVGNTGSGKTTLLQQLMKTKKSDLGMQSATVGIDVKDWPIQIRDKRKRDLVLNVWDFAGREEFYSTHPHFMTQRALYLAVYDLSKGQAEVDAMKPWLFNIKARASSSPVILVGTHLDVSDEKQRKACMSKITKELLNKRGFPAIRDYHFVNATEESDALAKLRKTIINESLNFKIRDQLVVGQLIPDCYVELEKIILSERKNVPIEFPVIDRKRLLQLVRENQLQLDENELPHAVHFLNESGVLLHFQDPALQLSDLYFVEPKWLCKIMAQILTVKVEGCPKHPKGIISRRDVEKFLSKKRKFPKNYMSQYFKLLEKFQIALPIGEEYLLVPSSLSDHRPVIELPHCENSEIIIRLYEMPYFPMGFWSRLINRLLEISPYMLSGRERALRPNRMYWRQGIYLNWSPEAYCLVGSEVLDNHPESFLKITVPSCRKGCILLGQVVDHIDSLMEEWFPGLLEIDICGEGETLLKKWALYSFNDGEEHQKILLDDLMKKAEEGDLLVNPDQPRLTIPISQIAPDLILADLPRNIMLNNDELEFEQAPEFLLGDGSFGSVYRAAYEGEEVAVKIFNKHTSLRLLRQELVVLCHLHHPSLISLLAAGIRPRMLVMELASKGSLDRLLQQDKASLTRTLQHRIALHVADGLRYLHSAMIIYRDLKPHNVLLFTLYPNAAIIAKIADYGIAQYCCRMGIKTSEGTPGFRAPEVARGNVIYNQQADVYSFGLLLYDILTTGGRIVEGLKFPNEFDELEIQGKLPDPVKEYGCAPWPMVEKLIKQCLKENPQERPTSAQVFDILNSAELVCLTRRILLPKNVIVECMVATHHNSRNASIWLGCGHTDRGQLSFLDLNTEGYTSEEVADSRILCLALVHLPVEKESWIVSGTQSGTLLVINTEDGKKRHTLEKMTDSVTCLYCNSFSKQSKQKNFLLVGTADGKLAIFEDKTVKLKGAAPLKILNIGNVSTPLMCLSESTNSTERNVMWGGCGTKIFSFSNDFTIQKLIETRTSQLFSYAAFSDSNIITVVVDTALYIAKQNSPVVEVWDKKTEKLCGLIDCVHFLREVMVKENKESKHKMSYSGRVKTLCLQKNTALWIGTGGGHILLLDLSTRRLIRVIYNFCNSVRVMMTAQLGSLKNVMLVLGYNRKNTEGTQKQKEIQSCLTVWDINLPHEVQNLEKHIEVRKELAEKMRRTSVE
Sequence of Vascular endothelial growth factor receptor 1 (Homo sapiens) (P17948 whole entry): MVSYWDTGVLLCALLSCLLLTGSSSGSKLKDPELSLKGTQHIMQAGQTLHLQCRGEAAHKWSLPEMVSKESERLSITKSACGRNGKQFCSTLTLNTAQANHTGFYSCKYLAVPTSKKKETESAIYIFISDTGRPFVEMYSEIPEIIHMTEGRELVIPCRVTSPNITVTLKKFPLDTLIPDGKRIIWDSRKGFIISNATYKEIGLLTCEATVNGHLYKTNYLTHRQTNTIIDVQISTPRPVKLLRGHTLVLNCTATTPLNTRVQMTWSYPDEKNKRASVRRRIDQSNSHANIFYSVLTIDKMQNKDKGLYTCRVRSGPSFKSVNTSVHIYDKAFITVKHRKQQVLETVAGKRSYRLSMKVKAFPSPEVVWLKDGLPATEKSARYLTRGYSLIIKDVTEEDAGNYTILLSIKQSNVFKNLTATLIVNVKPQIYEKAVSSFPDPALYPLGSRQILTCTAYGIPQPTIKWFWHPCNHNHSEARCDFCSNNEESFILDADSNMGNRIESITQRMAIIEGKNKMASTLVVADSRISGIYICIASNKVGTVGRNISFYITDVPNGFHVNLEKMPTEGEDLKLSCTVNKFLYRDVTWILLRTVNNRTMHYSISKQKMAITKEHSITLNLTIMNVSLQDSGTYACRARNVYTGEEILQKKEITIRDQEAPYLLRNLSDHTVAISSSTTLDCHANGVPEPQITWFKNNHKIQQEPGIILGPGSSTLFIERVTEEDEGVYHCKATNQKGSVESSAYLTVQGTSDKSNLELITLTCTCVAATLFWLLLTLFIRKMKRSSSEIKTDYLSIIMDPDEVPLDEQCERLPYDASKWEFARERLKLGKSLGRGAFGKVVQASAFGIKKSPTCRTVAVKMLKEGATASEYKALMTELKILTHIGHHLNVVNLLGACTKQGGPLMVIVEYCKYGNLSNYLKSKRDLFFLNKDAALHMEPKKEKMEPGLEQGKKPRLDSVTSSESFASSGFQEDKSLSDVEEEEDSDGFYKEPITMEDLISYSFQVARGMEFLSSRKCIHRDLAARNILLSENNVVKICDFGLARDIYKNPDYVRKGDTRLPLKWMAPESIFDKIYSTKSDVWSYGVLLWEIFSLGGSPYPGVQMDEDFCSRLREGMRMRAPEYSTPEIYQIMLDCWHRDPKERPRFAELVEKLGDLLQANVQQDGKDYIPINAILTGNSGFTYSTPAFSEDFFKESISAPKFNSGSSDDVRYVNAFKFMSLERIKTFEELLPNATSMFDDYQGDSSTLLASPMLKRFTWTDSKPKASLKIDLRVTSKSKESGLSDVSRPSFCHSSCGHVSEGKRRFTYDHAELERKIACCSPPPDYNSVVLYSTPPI
Sequence of Serine/threonine-protein kinase pim-2 (Homo sapiens) (Q9P1W9 whole entry, looked up): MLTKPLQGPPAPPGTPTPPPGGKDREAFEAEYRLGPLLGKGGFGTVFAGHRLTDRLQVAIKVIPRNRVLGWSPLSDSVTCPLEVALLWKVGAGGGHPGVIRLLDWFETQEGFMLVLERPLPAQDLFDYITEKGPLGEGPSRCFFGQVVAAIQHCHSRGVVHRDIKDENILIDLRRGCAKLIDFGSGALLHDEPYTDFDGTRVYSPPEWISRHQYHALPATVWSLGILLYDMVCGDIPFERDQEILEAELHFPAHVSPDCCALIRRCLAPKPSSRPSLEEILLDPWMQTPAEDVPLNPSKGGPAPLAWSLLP

CNC(=O)c1ccccc1Oc1nc(Nc2cc(OC)c(OC)c(OC)c2)ncc1Br
fold change (FC) [1]: 0.03
inhibition [2]: 0%
fold change (FC) [3]: 0.09

CC(C)[C@H](NC(=O)c1cc(-c2cnn3cc(-c4ccc(OCCN5CCCCC5)cc4)cnc23)cs1)C(F)(F)F
inhibition [4]: 0%
inhibition [5]: 35%
fold change (FC) [6]: 0.26
inhibition [7]: 9%

O=C(N[C@@H](C1CC1)C(F)(F)F)c1cc(-c2cnn3cc(-c4ccc(F)cc4)cnc23)cs1
fold change (FC) [8]: 0.23
inhibition [9]: 2%
fold change (FC) [10]: 0.04
fold change (FC) [11]: 0.03
